Data set [1] is described as follows: folding enthalpy; higher = less favourable; fluorescence melt of hairpins on a sequencing array, two-state fit. As to conditions: sodium 0.088 M. In a few lines:
(§1)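 Folding enthalpy and melting temperature were estimated with bootstrapped two-state fits and combined across four replicates by inverse-variance weighting, with fitted temperatures raised by 9.35 °C to match UV melts. The data were Cy3 fluorescence of library hairpins, with annealed Cy3 and quencher oligos, on a sequenced MiSeq flow cell in 50 mM Na-HEPES pH 8.0, 25 mM NaCl, imaged in 2.5 °C steps up to 60 °C and normalised to pre-quench Cy3 and control constructs.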

Data set [2] is described as follows: melting temperature; fluorescence melt of hairpins on a sequencing array, two-state fit, raised by 9.35 °C to match UV melts. The conditions noted are these: sodium 0.088 M. In a few lines:
as §1

Consider GTACGTCGAAAGACTTAC (((.(((....))).))), for which the folding enthalpy in data set [1] is -25.7 kcal/mol. For the same sequence, the Tm in data set [2] came to 39.3 °C.
In the case of GTACGTGCGAAAGCATAC (((..(((....)))))), the folding enthalpy in data set [1] is -10.3 kcal/mol. Further, the Tm in data set [2] amounted to 26.4 °C.
The like results for GTACGTGGAAACACGCAC ((.((((....)))).)) were, in that order, -17.2 kcal/mol and 47.3 °C.
The like results for GTACTAGGAAACTAGCAC ((.((((....)))).)) were, in that order, -22.1 kcal/mol and 32.2 °C.
The like results for GTACTCGAAAGAGAGTAC ((((((....)))..))) were, in that order, -29.4 kcal/mol and 46.8 °C.
Consider GTACTCGAAAGAGATAC ((((((....))).))), for which the folding enthalpy in data set [1] was -18 kcal/mol. For the same sequence, the Tm in data set [2] worked out at 34.5 °C.
The like results for GTACTCGAAAGAGGCTAC ((((((....)))..))) were, in that order, -14.3 kcal/mol and 37.4 °C.
On to GTACTCGAAAGAGGTAC ((((((....))).))), for which the folding enthalpy in data set [1] is -21.1 kcal/mol. In data set [2], the Tm turned out to be 42.7 °C.
Regarding GTACTCGAAAGAGTAC ((((((....)))))), the folding enthalpy in data set [1] was -36.2 kcal/mol. The Tm in data set [2] was 61 °C.
On to GTACTCGAAAGAGTCTAC ((((((....)))..))), for which, in data set [1], the folding enthalpy is -14.6 kcal/mol. Besides, the Tm in data set [2] came out at 35.5 °C.
Turning to GTACTCGGAAACGAGTGC (.(((((....))))).), the folding enthalpy in data set [1] is -41 kcal/mol. In addition, the Tm in data set [2] came out at 54.5 °C.
The like results for GTACTGCGAAAGCACTAC (((.(((....))).))) were, in that order, -14.8 kcal/mol and 28.8 °C.
Consider GTACTGGGAAACCAGCAC ((.((((....)))).)), for which the folding enthalpy in data set [1] is -20.4 kcal/mol. Also, the Tm in data set [2] turned out to be 42.3 °C.
The like results for GTACTTCCGAAAGGATAC (((..(((....)))))) were, in that order, -10.3 kcal/mol and 24.9 °C.
On to GTACTTGGAAACAAGTAC (((((((....))))))), for which, in data set [1], the folding enthalpy was -33.5 kcal/mol. Further, in data set [2], the Tm was 56 °C.
The like results for GTAGAACGAAAGTTATAC (((.(((....))).))) were, in that order, -33.9 kcal/mol and 44.1 °C.
Take GTAGACACGAAAGTGTAC (((..(((....)))))): the folding enthalpy in data set [1] is -10.5 kcal/mol. For the same sequence, in data set [2], the Tm came to 32 °C.
The like results for GTAGACGAAAGTCCATAC ((((((....)))..))) were, in that order, -10.2 kcal/mol and 26 °C.
Turning to GTAGACGAAAGTCTATAC ((((((....)))..))), the folding enthalpy in data set [1] was -12.2 kcal/mol. In addition, the Tm in data set [2] came out at 42.6 °C.
The like results for GTAGACGAAAGTCTTTAC ((((((....)))..))) were, in that order, -10.4 kcal/mol and 29.3 °C.
The like results for GTAGACGGAAACGCCTAC ((((.((....)).)))) were, in that order, -32.3 kcal/mol and 45.3 °C.
For GTAGACGGAAACGTTTAC (((.(((....))).))), the folding enthalpy in data set [1] was -33.2 kcal/mol. The Tm in data set [2] came to 41.5 °C.
The like results for GTAGAGAAATCTAC (((((....))))) were, in that order, -12.6 kcal/mol and 35.5 °C.
The like results for GTAGAGACGAAAGTCTAC (((..(((....)))))) were, in that order, -11.7 kcal/mol and 36 °C.
With GTAGAGCGAAAGCTTTAC (((.(((....))).))), the folding enthalpy in data set [1] is -24.4 kcal/mol. Moreover, the Tm in data set [2] was determined as 47.5 °C.
The like results for GTAGAGGGAAACCTTTAC (((.(((....))).))) were, in that order, -28.7 kcal/mol and 31 °C.
With GTAGAGGGAAACTTCTAC (((((.(....).))))), the folding enthalpy in data set [1] was -21.5 kcal/mol. The Tm in data set [2] came out at 35 °C.
The like results for GTAGATCGAAAGATGTAC (((.(((....))).))) were, in that order, -31.6 kcal/mol and 42.6 °C.
On to GTAGCAGCGAAAGCTTAC (((..(((....)))))), for which the folding enthalpy in data set [1] is -10.3 kcal/mol. Also, in data set [2], the Tm stood at 26.8 °C.
The like results for GTAGCAGGAAACTACTAC ((((.((....)).)))) were, in that order, -24.4 kcal/mol and 35 °C.
The like results for GTAGCAGGAAACTGTTAC (((.(((....))).))) were, in that order, -30.4 kcal/mol and 40.5 °C.
Consider GTAGCCGAAAGGCACTAC ((((((....)))..))), for which the folding enthalpy in data set [1] is -12.5 kcal/mol. For the same sequence, the Tm in data set [2] is 48.5 °C.
The like results for GTAGCCGAAAGGCCTAC ((((((....))).))) were, in that order, -12.5 kcal/mol and 45 °C.
The like results for GTAGCCGAAAGGCGTTAC ((((((....)))..))) were, in that order, -8 kcal/mol and 38.9 °C.
The like results for GTAGCCGGAAACGGTTAC (((.(((....))).))) were, in that order, -37.7 kcal/mol and 51.3 °C.
Consider GTAGCGACGAAAGTCTAC (((..(((....)))))), for which, in data set [1], the folding enthalpy was -13.2 kcal/mol. The Tm in data set [2] is 26.9 °C.
